Measured values published in ChEMBL document CHEMBL4834396, “Molecular Recognition and Imaging of Human Telomeric G-Quadruplex DNA in Live Cells: A Systematic Advancement of Thiazole Orange Scaffold To Enhance Binding Specificity and Inhibition of Gene Expression” (J Med Chem, 2021).
Calls of active or inactive are those of the source. The calls are words filed in the database; no cut-off is given here.

What was measured:
Quadruplex DNA = test: Binding affinity to telomeric Htg24 G-quadruplex DNA (unknown origin) assessed as change in melting temperature at 5 uM at pH 7.4 by circular dichroism analysis; assay type: nucleic-acid assay
In short: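 CD melting: G4-DNA 5 μM with ligand 5 μM in 10 mM Tris-HCl pH 7.4, 60 mM KCl; signal recorded at 1 °C intervals from 25 to 95 °C, heating 1.0 °C/min.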

HeLa = test: Downregulation of hTERC mRNA expression in human HeLa cells at 5 to 20 uM by qRT-PCR analysis; assay type: functional, cell-based; conditions: dose 5-20 µM
In short: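 HeLa cells were treated with graded compound concentrations, then incubated 36 h. RNA was extracted with Trizol/chloroform, reverse transcribed and quantified by qRT-PCR. GAPDH served as internal control, with relative expression by the ΔΔCt method; three independent experiments, mean ± SD.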

[1] = Drug uptake in nucleolus of human U87 cells assessed as imaging of G-quadruplex at 5 uM for 30 mins followed by co-staining with DAPI and measured after 10 mins by confocal laser fluorescence microscopic analysis; assay type: ADME, subcellular; conditions: u-87mg atcc, 40 min
In short: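 Live U87 cells were co-stained with ligand (5 μM, 30 min) and DAPI (1 μM, 10 min). Confocal imaging used excitation at 402 nm for DAPI and 488 or 571 nm for the ligand.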

[2] = test system: Quadruplex DNA [UNDEFINED MUTATION]; test: Effect on confirmation of telomeric Htg24 G-quadruplex DNA A14G mutant (unknown origin) assessed as hybrid topology at 5 uM at pH 7.4 by circular dichroism analysis; assay type: nucleic-acid assay; conditions: Homo sapiens
In short: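 CD spectra recorded on G4-DNA and ligand, each at 5 μM, in 10 mM Tris-HCl, pH 7.4, with 60 mM KCl. Scan range 220–340 nm in a 1 mm quartz cuvette, 1 nm bandwidth and step, 0.5 s/point. Each spectrum is the average of three scans.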

## CN(C)c1ccc(/C=C/c2cc(/C=C3\Sc4ccccc4N3CCCN3CCOCC3)c3ccccc3[n+]2C)cc1.[I-]
Quadruplex DNA
  ΔTm: 9.1 °C
HeLa
  Activity: Active
[1]
  Drug uptake: Active
[2]
  Activity: Active
